Experimental data reported in ChEMBL document CHEMBL4811269, “Design, synthesis and antibacterial evaluation of novel C-11, C-9 or C-2'-substituted 3-O-descladinosyl-3-ketoclarithromycin derivatives” (Bioorg Med Chem Lett, 2021).
Values after ≈ are worked out from the molar mass of the structure shown.

What was measured:
Assay type in all cases: functional
Bacillus subtilis = test: Antibacterial activity against penicillin-susceptible Bacillus subtilis ATCC9372 by broth microdilution method
In short: (§1)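 MIC determined by standard broth microdilution per NCCLS recommendations, read as minimal inhibitory concentration in µg/mL. Standard ATCC strains tested alongside the other panel strains, with clarithromycin and azithromycin as reference agents.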

Staphylococcus aureus [1] = test: Antibacterial activity against penicillin-resistant Staphylococcus aureus ATCC 31007 by broth microdilution method
In short: (§2)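 MIC by standard NCCLS broth microdilution against resistant S. aureus strains, reported in µg/mL. Clarithromycin and azithromycin were run alongside as references.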

Staphylococcus aureus [2] = test: Antibacterial activity against methicillin-resistant Staphylococcus aureus ATCC 43300 by broth microdilution method; in short: as §2
Streptococcus pneumoniae [3] = test: Antibacterial activity against erythromycin-resistant Streptococcus pneumoniae B1 by broth microdilution method
In short: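 MIC by standard NCCLS broth microdilution, reported in µg/mL. The strain expresses the ermB gene. Clarithromycin and azithromycin were run alongside as references.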

Pseudomonas aeruginosa = test: Antibacterial activity against penicillin-susceptible Pseudomonas aeruginosa ATCC 27853 by broth microdilution method; in short: as §1
Streptococcus pyogenes = test: Antibacterial activity against erythromycin-resistant Streptococcus pyogenes R1 by broth microdilution method
In short: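 MIC by standard NCCLS broth microdilution, reported in µg/mL. The strain is a clinically isolated erythromycin-resistant strain. Clarithromycin and azithromycin were run alongside as references.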

Staphylococcus aureus [4] = test: Antibacterial activity against erythromycin-susceptible Staphylococcus aureus ATCC 25923 by broth microdilution method; in short: as §1
Streptococcus pneumoniae [5] = test: Antibacterial activity against erythromycin-resistant Streptococcus pneumoniae AB11 by broth microdilution method
In short: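 MIC by standard NCCLS broth microdilution, reported in µg/mL. The strain expresses the ermB and mefA genes. Clarithromycin and azithromycin were run alongside as references.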

| Structure (SMILES) | MIC (Bacillus subtilis) [µg/mL] | MIC (Staphylococcus aureus [1]) [µg/mL] | MIC (Staphylococcus aureus [2]) [µg/mL] | MIC (Streptococcus pneumoniae [3]) [µg/mL] | MIC (Pseudomonas aeruginosa) [µg/mL] | MIC (Streptococcus pyogenes) [µg/mL] | MIC (Staphylococcus aureus [4]) [µg/mL] | MIC (Streptococcus pneumoniae [5]) [µg/mL] |
| --- | --- | --- | --- | --- | --- | --- | --- | --- |
| CCCc1ccc(C(=O)O[C@@H]2[C@H](C)CN(C)CCOC(=O)[C@H](C)C(=O)[C@H](C)[C@@H](O[C@@H]3O[C@H](C)C[C@H](N(C)C)[C@H]3OC(=O)c3ccc(CCC)cc3)[C@](C)(OC)C[C@H]2C)cc1 | > 128 | > 256 | > 256 | > 256 | > 128 | > 256 | 64 (≈ 76.5 µM) | > 256 |
| CO[C@]1(C)C[C@@H](C)[C@H](OC(=O)c2ccc(Br)cc2)[C@H](C)CN(C)CCOC(=O)[C@H](C)C(=O)[C@H](C)[C@H]1O[C@@H]1O[C@H](C)C[C@H](N(C)C)[C@H]1OC(=O)c1ccc(Br)cc1 | > 128 | > 256 | > 256 | > 256 | > 128 | > 256 | 128 (≈ 141 µM) | > 256 |
| COc1cccc(C(=O)O[C@@H]2[C@H](C)CN(C)CCOC(=O)[C@H](C)C(=O)[C@H](C)[C@@H](O[C@@H]3O[C@H](C)C[C@H](N(C)C)[C@H]3OC(=O)c3cccc(OC)c3)[C@](C)(OC)C[C@H]2C)c1 | > 128 | > 256 | > 256 | > 256 | > 128 | > 256 | 128 (≈ 157 µM) | > 256 |
| CO[C@]1(C)C[C@@H](C)[C@H](OC(=O)c2cccc(Br)c2)[C@H](C)CN(C)CCOC(=O)[C@H](C)C(=O)[C@H](C)[C@H]1O[C@@H]1O[C@H](C)C[C@H](N(C)C)[C@H]1OC(=O)c1cccc(Br)c1 | > 128 | > 256 | > 256 | > 256 | > 128 | > 256 | 64 (≈ 70.3 µM) | > 256 |
| CO[C@]1(C)C[C@@H](C)[C@H](OC(=O)c2cc(Cl)cc(Cl)c2)[C@H](C)CN(C)CCOC(=O)[C@H](C)C(=O)[C@H](C)[C@H]1O[C@@H]1O[C@H](C)C[C@H](N(C)C)[C@H]1OC(=O)c1cc(Cl)cc(Cl)c1 | > 128 | > 256 | > 256 | > 256 | > 128 | > 256 | 128 (≈ 144 µM) | > 256 |
| CO[C@]1(C)C[C@@H](C)[C@H](OC(=O)c2cccc([N+](=O)[O-])c2)[C@H](C)CN(C)CCOC(=O)[C@H](C)C(=O)[C@H](C)[C@H]1O[C@@H]1O[C@H](C)C[C@H](N(C)C)[C@H]1OC(=O)c1cccc([N+](=O)[O-])c1 | > 128 | > 256 | > 256 | > 256 | > 128 | > 256 | 128 (≈ 152 µM) | > 256 |
| CO[C@]1(C)C[C@@H](C)[C@H](OC(=O)c2ccc(C(F)(F)F)cc2)[C@H](C)CN(C)CCOC(=O)[C@H](C)C(=O)[C@H](C)[C@H]1O[C@@H]1O[C@H](C)C[C@H](N(C)C)[C@H]1OC(=O)c1ccc(C(F)(F)F)cc1 | > 128 | > 256 | > 256 | > 256 | > 128 | > 256 | 64 (≈ 72 µM) | > 256 |
| CO[C@]1(C)C[C@@H](C)[C@H](OC(=O)c2cccc(C)c2)[C@H](C)CN(C)CCOC(=O)[C@H](C)C(=O)[C@H](C)[C@H]1O[C@@H]1O[C@H](C)C[C@H](N(C)C)[C@H]1OC(=O)c1cccc(C)c1 | > 128 | > 256 | > 256 | > 256 | > 128 | > 256 | 128 (≈ 164 µM) | > 256 |
| CO[C@]1(C)C[C@@H](C)[C@H](OC(=O)c2ccc(F)cc2)[C@H](C)CN(C)CCOC(=O)[C@H](C)C(=O)[C@H](C)[C@H]1O[C@@H]1O[C@H](C)C[C@H](N(C)C)[C@H]1OC(=O)c1ccc(F)cc1 | > 128 | > 256 | > 256 | > 256 | > 128 | > 256 | 128 (≈ 162 µM) | > 256 |
| COc1ccc(C(=O)O[C@@H]2[C@H](C)CN(C)CCOC(=O)[C@H](C)C(=O)[C@H](C)[C@@H](O[C@@H]3O[C@H](C)C[C@H](N(C)C)[C@H]3OC(=O)c3ccc(OC)cc3)[C@](C)(OC)C[C@H]2C)cc1 | > 128 | > 256 | > 256 | > 256 | > 128 | > 256 | 64 (≈ 78.7 µM) | > 256 |
| CO[C@]1(C)C[C@@H](C)[C@H](OC(=O)c2ccc([N+](=O)[O-])cc2)[C@H](C)CN(C)CCOC(=O)[C@H](C)C(=O)[C@H](C)[C@H]1O[C@@H]1O[C@H](C)C[C@H](N(C)C)[C@H]1OC(=O)c1ccc([N+](=O)[O-])cc1 | > 128 | > 256 | > 256 | > 256 | > 128 | > 256 | 64 (≈ 75.9 µM) | > 256 |
| CCOc1ccc(C(=O)O[C@@H]2[C@H](C)CN(C)CCOC(=O)[C@H](C)C(=O)[C@H](C)[C@@H](O[C@@H]3O[C@H](C)C[C@H](N(C)C)[C@H]3OC(=O)c3ccc(OCC)cc3)[C@](C)(OC)C[C@H]2C)cc1 | > 128 | > 256 | > 256 | > 256 | > 128 | > 256 | 128 (≈ 152 µM) | > 256 |
| CO[C@]1(C)C[C@@H](C)[C@H](OC(=O)c2ccccc2Br)[C@H](C)CN(C)CCOC(=O)[C@H](C)C(=O)[C@H](C)[C@H]1O[C@@H]1O[C@H](C)C[C@H](N(C)C)[C@H]1OC(=O)c1ccccc1Br | > 128 | > 256 | > 256 | > 256 | > 128 | > 256 | 128 (≈ 141 µM) | > 256 |
| CO[C@]1(C)C[C@@H](C)[C@H](OC(=O)c2cccc(F)c2)[C@H](C)CN(C)CCOC(=O)[C@H](C)C(=O)[C@H](C)[C@H]1O[C@@H]1O[C@H](C)C[C@H](N(C)C)[C@H]1OC(=O)c1cccc(F)c1 | > 128 | > 256 | > 256 | > 256 | > 128 | > 256 | 128 (≈ 162 µM) | > 256 |
| CCc1ccc(C(=O)O[C@@H]2[C@H](C)CN(C)CCOC(=O)[C@H](C)C(=O)[C@H](C)[C@@H](O[C@@H]3O[C@H](C)C[C@H](N(C)C)[C@H]3OC(=O)c3ccc(CC)cc3)[C@](C)(OC)C[C@H]2C)cc1 | > 128 | > 256 | > 256 | > 256 | > 128 | > 256 | 64 (≈ 79.1 µM) | > 256 |
| CO[C@]1(C)C[C@@H](C)[C@H](OC(=O)c2cccc(Cl)c2)[C@H](C)CN(C)CCOC(=O)[C@H](C)C(=O)[C@H](C)[C@H]1O[C@@H]1O[C@H](C)C[C@H](N(C)C)[C@H]1OC(=O)c1cccc(Cl)c1 | > 128 | > 256 | > 256 | > 256 | > 128 | > 256 | 64 (≈ 77.9 µM) | > 256 |
| CC[C@H]1OC(=O)[C@H](C)[C@@H](O[C@H]2C[C@@](C)(OC)[C@@H](O)[C@H](C)O2)[C@H](C)[C@@H](O[C@@H]2O[C@H](C)C[C@H](N(C)C)[C@H]2O)[C@](C)(O)C[C@@H](C)CN(C)[C@H](C)[C@@H](O)[C@]1(C)O [AZITHROMYCIN] | ≤ 0.25 | > 256 | > 256 | > 256 | 32 (≈ 42.7 µM) | 256 (≈ 342 µM) | ≤ 0.25 | 128 (≈ 171 µM) |
